Experimental data reported in ChEMBL document CHEMBL1938380, “Indole RSK inhibitors. Part 1: discovery and initial SAR” (Bioorg Med Chem Lett, 2012).

Legend:
[1] = target: T1, Ribosomal protein S6 kinase alpha-3 (Homo sapiens, UniProt P51812); assay: Inhibition of RSK2 phosphorylation by luminescence assay
Summary of the method: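 Soluble RSK2 enzyme; its phosphorylation activity was read out in a luminescent kinase assay format adapted from a published method.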

[2] = target: T1, Ribosomal protein S6 kinase alpha-3; assay: Inhibition of RSK2-mediated CREB phosphorylation in HeLa cells expressing luciferase reporter gene; assay type: cell-based

T1 sequence (P51812 whole entry): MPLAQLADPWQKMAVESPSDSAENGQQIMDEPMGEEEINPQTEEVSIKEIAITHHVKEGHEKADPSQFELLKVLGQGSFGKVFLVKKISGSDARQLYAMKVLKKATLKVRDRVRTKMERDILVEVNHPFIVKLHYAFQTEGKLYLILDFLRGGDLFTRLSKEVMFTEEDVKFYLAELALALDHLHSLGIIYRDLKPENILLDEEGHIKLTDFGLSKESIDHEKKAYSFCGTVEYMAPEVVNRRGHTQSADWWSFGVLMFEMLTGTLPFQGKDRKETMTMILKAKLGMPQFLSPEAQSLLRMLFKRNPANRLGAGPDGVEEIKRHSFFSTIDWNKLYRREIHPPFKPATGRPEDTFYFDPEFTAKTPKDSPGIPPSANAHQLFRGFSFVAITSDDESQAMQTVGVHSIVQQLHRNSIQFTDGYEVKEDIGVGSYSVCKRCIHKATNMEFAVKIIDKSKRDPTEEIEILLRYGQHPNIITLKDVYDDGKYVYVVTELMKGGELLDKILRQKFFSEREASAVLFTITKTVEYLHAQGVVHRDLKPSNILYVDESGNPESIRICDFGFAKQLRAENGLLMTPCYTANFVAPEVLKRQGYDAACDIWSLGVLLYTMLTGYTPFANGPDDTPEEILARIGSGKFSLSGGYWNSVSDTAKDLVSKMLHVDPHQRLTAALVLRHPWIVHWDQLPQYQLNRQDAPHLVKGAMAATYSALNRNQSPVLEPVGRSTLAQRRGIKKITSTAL

SMILES | IC50 [1] [nM] | IC50 [2] [nM]
CC1CCn2c(cc3ccc(C(=O)Nc4cccnc4)cc32)C(=O)N1 (centres undefined) | 2500 | 
NC(=O)c1ccc2cc3n(c2c1)CCCNC3=O | 9100 | 
O=C(Nc1nc2ccccc2o1)c1ccc2cc3n(c2c1)CCCNC3=O |  | > 10000
Cn1nccc1NC(=O)c1ccc2cc3n(c2c1)CCCNC3=O | > 1000 | 
O=C(NC1CCCCC1)c1ccc2cc3n(c2c1)CCCNC3=O | > 10000 | 
O=C(Nc1ncccn1)c1ccc2cc3n(c2c1)CCCNC3=O | > 10000 | 
O=C(Nc1cnc2ccccc2c1)c1ccc2cc3n(c2c1)CCCNC3=O |  | 340
NC(=O)c1ccccc1NC(=O)c1ccc2cc3n(c2c1)CCCNC3=O |  | 560
O=C(NCc1cccnc1)c1ccc2cc3n(c2c1)CCCNC3=O | > 10000 | > 10000
O=C(Nc1ccccc1)c1ccc2cc3n(c2c1)CCCNC3=O |  | 1930
O=C(Nc1cccnc1)c1ccc2cc3n(c2c1)CC1(CCOCC1)CNC3=O | > 10000 | 
CC(C)n1ncc2cc(NC(=O)c3ccc4cc5n(c4c3)CCCNC5=O)cnc21 |  | 840
O=C(Nc1cn[nH]c1)c1ccc2cc3n(c2c1)CCCNC3=O |  | > 10000
CC1CCNC(=O)c2cc3ccc(C(=O)Nc4cccnc4)cc3n21 (centres undefined) |  | 890
O=C(Nc1ncc[nH]1)c1ccc2cc3n(c2c1)CCCNC3=O |  | 290
O=C(Nc1ccccn1)c1ccc2cc3n(c2c1)CCCNC3=O |  | 2630
O=C(Nc1nc2ccccc2s1)c1ccc2cc3n(c2c1)CCCNC3=O | > 10000 | 

Second part, the compound after the results:

IC50 [1] [nM] | IC50 [2] [nM] | SMILES
2200 |  | O=C(Nc1nccs1)c1ccc2cc3n(c2c1)CCCNC3=O
350 |  | CC1Cn2c(cc3ccc(C(=O)Nc4cccnc4)cc32)C(=O)N1 (centres undefined)
730 | > 10000 | O=C(Nc1cccnc1)c1ccc2cc3n(c2c1)CCNC3=O
180 |  | O=C(Nc1ccc(Cl)cc1)c1ccc2cc3n(c2c1)CCCNC3=O
1800 |  | NCC1CNC(=O)c2cc3ccc(C(=O)Nc4cccnc4)cc3n2C1 (centres undefined)
410 |  | O=C(Nc1cccnc1)c1ccc2cc3n(c2c1)CC1(CC1)CNC3=O
240 | 1940 | O=C(Nc1cccnc1)c1ccc2cc3n(c2c1)CCCNC3=O
240 |  | C[C@@H]1CNC(=O)c2cc3ccc(C(=O)Nc4cccnc4)cc3n2[C@@H]1C (relative stereo)
871 |  | C[C@@H]1[C@@H](C)NC(=O)c2cc3ccc(C(=O)Nc4cccnc4)cc3n21 (relative stereo)
68 | 1130 | O=C(Nc1ccc2ccccc2n1)c1ccc2cc3n(c2c1)CCCNC3=O
34 | 620 | O=C(Nc1ccncc1)c1ccc2cc3n(c2c1)CCCNC3=O
170 | 1630 | CC1CNC(=O)c2cc3ccc(C(=O)Nc4cccnc4)cc3n21 (centres undefined)
210 | 1550 | CC1(C)CNC(=O)c2cc3ccc(C(=O)Nc4cccnc4)cc3n21
4 | > 10000 | O=C(Nc1nc2ccccc2[nH]1)c1ccc2cc3n(c2c1)CCCNC3=O
45 | 840 | C[C@@H]1NC(=O)c2cc3ccc(C(=O)Nc4cccnc4)cc3n2[C@@H]1C (relative stereo)
970 |  | NCC1Cn2c(cc3ccc(C(=O)Nc4cccnc4)cc32)C(=O)N1 (centres undefined)
1200 | 4890 | CC1CNC(=O)c2cc3ccc(C(=O)Nc4cccnc4)cc3n2C1 (centres undefined)
